Measured values from ChEMBL document CHEMBL5058577, “EUbOPEN Chemogenomics Library 2 (Multiplex)” (2022).

Test system: HEK-293T
Assay: Multiplex assay against HEK293T
Type: toxicity, cell-based
Conditions: human
Procedure, shortened: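 Live cells were stained at seeding with Hoechst33342, BioTracker Green Microtubule Cytoskeleton Dye, MitoTracker Red and Annexin V Alexa Fluor 680, then imaged on a CQ1 microscope at 37°C and 5% CO2 after compound addition. CellPathfinder machine-learning gating split cells into Hoechst high-intensity objects or normal cells. Normal cells were split into healthy, pyknosed or fragmented nuclei, and pyknosed cells into mitotic or apoptotic. Tubulin, mitochondrial-mass and membrane-permeability phenotypes are per cents of healthy-nucleus cells.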

[1] = 12 h, 1 µM, compound concentration 1 uM, replicate 1
[2] = 12 h, 1 µM, compound concentration 1 uM, replicate 2
[3] = 12 h, 10 µM, compound concentration 10 uM, replicate 1
[4] = 12 h, 10 µM, compound concentration 10 uM, replicate 2
[5] = 24 h, 1 µM, compound concentration 1 uM, replicate 1
[6] = 24 h, 1 µM, compound concentration 1 uM, replicate 2
[7] = 24 h, 10 µM, compound concentration 10 uM, replicate 1
[8] = 24 h, 10 µM, compound concentration 10 uM, replicate 2
[9] = 48 h, 1 µM, compound concentration 1 uM, replicate 1
[10] = 48 h, 1 µM, compound concentration 1 uM, replicate 2
[11] = 48 h, 10 µM, compound concentration 10 uM, replicate 1
[12] = 48 h, 10 µM, compound concentration 10 uM, replicate 2

Cc1noc(-c2ccc(-c3ccc(CC(=O)O)cc3)cc2)c1NC(=O)O[C@H](C)c1ccccc1Cl
Population Apoptotic (%) [1]: 29% | Population Fragmented Nuclei (%) [1]: 7% | Population Healthy Nuclei (%) [1]: 79% | Population Hoechst High Intensity Objects (%) [1]: 5% | Population Membrane Permeable-Phenotype (%) [1]: 0% | Population Mitochondria Different-Phenotype (%) [1]: 38% | Population Mitotic Cells (%) [1]: 70% | Population Normal (%) [1]: 94% | Population Pyknosed Nuclei (%) [1]: 13% | Population Tubulin-Different-Phenotype (%) [1]: 29% | Total Cell Count [1]: 403 | Population Apoptotic (%) [2]: 59% | Population Fragmented Nuclei (%) [2]: 4% | Population Healthy Nuclei (%) [2]: 77% | Population Hoechst High Intensity Objects (%) [2]: 11% | Population Mitochondria Different-Phenotype (%) [2]: 69% | Population Mitotic Cells (%) [2]: 40% | Population Normal (%) [2]: 88% | Population Pyknosed Nuclei (%) [2]: 17% | Population Tubulin-Different-Phenotype (%) [2]: 28% | Total Cell Count [2]: 296 | Population Apoptotic (%) [3]: 51% | Population Fragmented Nuclei (%) [3]: 11% | Population Healthy Nuclei (%) [3]: 68% | Population Hoechst High Intensity Objects (%) [3]: 7% | Population Membrane Permeable-Phenotype (%) [3]: 0% | Population Mitochondria Different-Phenotype (%) [3]: 72% | Population Mitotic Cells (%) [3]: 48% | Population Normal (%) [3]: 92% | Population Pyknosed Nuclei (%) [3]: 20% | Population Tubulin-Different-Phenotype (%) [3]: 65% | Total Cell Count [3]: 295 | Population Apoptotic (%) [4]: 41% | Population Fragmented Nuclei (%) [4]: 8% | Population Healthy Nuclei (%) [4]: 72% | Population Hoechst High Intensity Objects (%) [4]: 14% | Population Mitochondria Different-Phenotype (%) [4]: 69% | Population Mitotic Cells (%) [4]: 58% | Population Normal (%) [4]: 85% | Population Pyknosed Nuclei (%) [4]: 18% | Population Tubulin-Different-Phenotype (%) [4]: 34% | Total Cell Count [4]: 341 | Population Apoptotic (%) [5]: 22% | Population Fragmented Nuclei (%) [5]: 10% | Population Healthy Nuclei (%) [5]: 79% | Population Hoechst High Intensity Objects (%) [5]: 5% | Population Membrane Permeable-Phenotype (%) [5]: 0% | Population Mitochondria Different-Phenotype (%) [5]: 23% | Population Mitotic Cells (%) [5]: 77% | Population Normal (%) [5]: 94% | Population Pyknosed Nuclei (%) [5]: 9% | Population Tubulin-Different-Phenotype (%) [5]: 17% | Total Cell Count [5]: 570 | Population Apoptotic (%) [6]: 40% | Population Fragmented Nuclei (%) [6]: 9% | Population Healthy Nuclei (%) [6]: 80% | Population Hoechst High Intensity Objects (%) [6]: 7% | Population Mitochondria Different-Phenotype (%) [6]: 42% | Population Mitotic Cells (%) [6]: 60% | Population Normal (%) [6]: 92% | Population Tubulin-Different-Phenotype (%) [6]: 20% | Total Cell Count [6]: 378 | Population Apoptotic (%) [7]: 39% | Population Fragmented Nuclei (%) [7]: 7% | Population Healthy Nuclei (%) [7]: 76% | Population Hoechst High Intensity Objects (%) [7]: 8% | Population Membrane Permeable-Phenotype (%) [7]: 1% | Population Mitochondria Different-Phenotype (%) [7]: 58% | Population Mitotic Cells (%) [7]: 60% | Population Normal (%) [7]: 91% | Population Pyknosed Nuclei (%) [7]: 16% | Population Tubulin-Different-Phenotype (%) [7]: 47% | Total Cell Count [7]: 352 | Population Apoptotic (%) [8]: 32% | Population Fragmented Nuclei (%) [8]: 9% | Population Healthy Nuclei (%) [8]: 75% | Population Hoechst High Intensity Objects (%) [8]: 16% | Population Membrane Permeable-Phenotype (%) [8]: 0% | Population Mitochondria Different-Phenotype (%) [8]: 53% | Population Mitotic Cells (%) [8]: 68% | Population Normal (%) [8]: 83% | Population Pyknosed Nuclei (%) [8]: 15% | Population Tubulin-Different-Phenotype (%) [8]: 38% | Total Cell Count [8]: 390 | Population Apoptotic (%) [9]: 17% | Population Fragmented Nuclei (%) [9]: 11% | Population Healthy Nuclei (%) [9]: 82% | Population Hoechst High Intensity Objects (%) [9]: 4% | Population Membrane Permeable-Phenotype (%) [9]: 1% | Population Mitochondria Different-Phenotype (%) [9]: 20% | Population Mitotic Cells (%) [9]: 82% | Population Normal (%) [9]: 95% | Population Pyknosed Nuclei (%) [9]: 5% | Population Tubulin-Different-Phenotype (%) [9]: 14% | Total Cell Count [9]: 930 | Population Apoptotic (%) [10]: 35% | Population Fragmented Nuclei (%) [10]: 12% | Population Healthy Nuclei (%) [10]: 76% | Population Membrane Permeable-Phenotype (%) [10]: 0% | Population Mitochondria Different-Phenotype (%) [10]: 34% | Population Mitotic Cells (%) [10]: 64% | Population Pyknosed Nuclei (%) [10]: 10% | Population Tubulin-Different-Phenotype (%) [10]: 21% | Total Cell Count [10]: 494 | Population Apoptotic (%) [11]: 38% | Population Fragmented Nuclei (%) [11]: 10% | Population Healthy Nuclei (%) [11]: 79% | Population Hoechst High Intensity Objects (%) [11]: 6% | Population Membrane Permeable-Phenotype (%) [11]: 0% | Population Mitochondria Different-Phenotype (%) [11]: 40% | Population Mitotic Cells (%) [11]: 61% | Population Normal (%) [11]: 93% | Population Pyknosed Nuclei (%) [11]: 10% | Population Tubulin-Different-Phenotype (%) [11]: 33% | Total Cell Count [11]: 445 | Population Apoptotic (%) [12]: 46% | Population Fragmented Nuclei (%) [12]: 13% | Population Healthy Nuclei (%) [12]: 74% | Population Hoechst High Intensity Objects (%) [12]: 10% | Population Membrane Permeable-Phenotype (%) [12]: 1% | Population Mitochondria Different-Phenotype (%) [12]: 35% | Population Mitotic Cells (%) [12]: 53% | Population Normal (%) [12]: 89% | Population Pyknosed Nuclei (%) [12]: 11% | Population Tubulin-Different-Phenotype (%) [12]: 25% | Total Cell Count [12]: 508
